8 molecules from publication PMC4058332 (ChemMedChem, 2013) can be followed below.

“Also recorded” adds a separate entry of the source.

By Ki is commonly meant the equilibrium dissociation constant of an inhibitor or competing ligand from its target. Lower therefore signals a stronger hold on the target. One may read the IC50 as the concentration that gives 50% inhibition. As usually defined, the Kd is the constant that tells how readily two partners part at equilibrium. Low values mean a tighter complex, high ones a looser complex.

One data set deals with uPAR (Homo sapiens, UniProt Q03405). The data set is described as follows: Fluorescence polarization competition assay, displacement of AE147-FAM peptide. The format is binding. The conditions noted are these: uPAR 320 nM, AE147-FAM 100 nM. In short, it runs like this:
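Competition binding: test compound diluted in DMSO, then in PBS with 0.01% Triton X-100 (final 100 μM to 0.046 μM). uPAR preincubated with compound ≥15 min, then fluorescein-labelled AE147 peptide added (final uPAR 320 nM, peptide 100 nM, DMSO 2%). Duplicate wells; polarization read at ex 485/em 530 nm. mP values converted to % inhibition; Ki from an online Ki calculator.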
Background: Fluorescence polarisation rises when a labelled molecule tumbles more slowly, as on binding a larger partner.

Data set [1] concerns NF-κB, HIF1α and ERK in MDA-MB-231 cells. The data set is described as follows: Luciferase reporter assay. The format is cell-based. Conditions: 25 μM. The method, boiled down: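 MDA-MB-231 cells transfected with pathway-focused reporters (NF-κB, hypoxia, MAPK/ERK); medium switched to complete DMEM (10% FBS) 16 h after transfection. Test compound (25 μM) added at 46 h; dual-luciferase readout (firefly/Renilla) at 48 h. Fold change = normalized ratio of treated reporter divided by that of untreated reporter; triplicate.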
Background: In a reporter assay the amount or activity of a reporter protein is the signal.

The next data set deals with AsPC-1 cells. The data set is described as follows: Cell viability by MTT assay, 3 days. The format is cell-based. Conditions: Homo sapiens, ASPC1, read-out: IC50, MTT. The method, boiled down:
(§1)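 Cells (10^4/well) plated overnight, then exposed to test compound or DMSO control for 3 days. Viability by MTT, absorbance 570 nm with 630 nm reference. Culture: MDA-MB-231 and PANC-1 in DMEM, AsPC-1 in RPMI medium, each with 10% FBS and 1% penicillin/streptomycin, 37°C, 5% CO2.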
A general note: Formazan colour is commonly taken as a measure of viable cells.

Data set [2] has as its system MDA-MB-231 cells. In words: Apoptosis assay, flow cytometry with Annexin V-FITC and PI staining. The format is cell-based. Conditions: 24 h; for Percentage apoptosis: Annexin V-positive/PI-negative cells; for Percentage necrosis: Annexin V-positive/PI-positive cells. The method, boiled down:
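MDA-MB-231 cells exposed 24 h to test compound at increasing concentrations or 1% DMSO, stained with Annexin V-FITC and PI, and analysed by flow cytometry. Apoptotic = Annexin V-positive/PI-negative; necrotic = Annexin V-positive/PI-positive, each as % of cells.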

Data set [3] relates to MDA-MB-231 matrix metalloproteinase (MMP-9) activity. In words: Gelatin zymography. The conditions noted are these: read-out: IC50, MMP-9 activity, 24 h treatment. The format is cell-based. In short, it runs like this:
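MDA-MB-231 cells treated with test compound 24 h in serum-free medium. Conditioned medium concentrated and run on 7.5% SDS gels with 1 mg/mL gelatin. Gels washed twice in 2.5% Triton X-100 (30 min, room temperature), incubated 36 h at 37 °C in 50 mM Tris-HCl pH 7.6, 200 mM NaCl, 10 mM CaCl2, 0.02% Brij 35. Coomassie-stained; clear MMP-9 bands quantified by imaging.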

The subject of data set [4] is MDA-MB-231 cells. The data set is described as follows: Cell viability by MTT assay, 3 days. The format is cell-based. The conditions noted are these: Homo sapiens, MDA-MB-231, read-out: IC50, MTT. In short, it runs like this: as §1
In data set [5] the test system is MDA-MB-231 cells. The data set is described as follows: Cell viability by MTT at 16 h, time frame of invasion and migration studies. The format is cell-based. In short, it runs like this: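 MDA-MB-231 viability read by MTT after 16 h exposure to test compound, matching the time frame of the invasion and migration assays.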
The next data set relates to MDA-MB-231 invasion. The data set is described as follows: Matrigel Boyden chamber invasion assay. The format is cell-based. The method, boiled down: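 Matrigel invasion chambers; insert underside coated with 30 ng μl-1 fibronectin overnight at 4 °C; inserts equilibrated 2 h in serum-free medium. After 4 h starvation, 5 × 10^4 MDA-MB-231 cells in 0.1% FBS medium with test compound or 1% DMSO placed upper; 10% FBS medium with same compound lower. After 16 h at 37°C, invaded cells methanol-fixed, hematoxylin-stained, counted in ten 200× fields.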

Another data set concerns MDA-MB-231 migration. The data set is described as follows: Wound healing migration assay. The format is cell-based. In short, it runs like this: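 Confluent MDA-MB-231 monolayers scratched with a pipette tip, washed, and cultured in complete medium with test compound. Wound closure measured as distance between wound edges in three random regions immediately after wounding and at 16 h and 40 h, by microscopy.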

The subject of the next data set is PANC-1 cells. In words: Cell viability by MTT assay, 3 days. The format is cell-based. Conditions: Homo sapiens, PANC-1, read-out: IC50, MTT. The method, boiled down: as §1
Another data set deals with MDA-MB-231 cell adhesion. In words: Cell adhesion to fibronectin. The format is cell-based. The conditions noted are these: Homo sapiens, MDA-MB-231, read-out: IC50, cell adhesion. The method, boiled down: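 Wells coated with 15 ng μl-1 fibronectin overnight at 4 °C, blocked 1 h with 2% BSA/PBS. MDA-MB-231 cells serum-starved 4 h, suspended at 2.5 × 10^4 cells ml-1 in 0.1% FBS DMEM with test compound at various concentrations or DMSO, and held 90 min at 37 °C. Washed three times with PBS; adherent cells by MTT (570/630 nm).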

Data set [6] deals with phospho-p44/42 MAPK in MDA-MB-231 cells. The data set is described as follows: Western blot analysis of p44/42 MAPK phosphorylation. The format is cell-based. Conditions: 50 μM, 30 min, serum starved cells on fibronectin. The method, boiled down:
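Serum-starved MDA-MB-231 cells (1.5 × 10^6/well) plated on wells coated with 30 ng μl-1 fibronectin, with 50 μM test compound or DMSO, for 30 min. Lysed in RIPA with protease/phosphatase inhibitors. 30 μg protein run on 10% SDS-PAGE and blotted. Probed overnight at 4°C with phospho-p44/42 (Thr202/Tyr204) or total p44/42 antibodies (1:2000), then fluorescent secondaries; actin loading control.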

Data set [7] deals with urokinase receptor (uPAR) (UniProt Q03405). In words: fluorescence polarisation.
urokinase receptor (uPAR), sequence (Q03405 23-305): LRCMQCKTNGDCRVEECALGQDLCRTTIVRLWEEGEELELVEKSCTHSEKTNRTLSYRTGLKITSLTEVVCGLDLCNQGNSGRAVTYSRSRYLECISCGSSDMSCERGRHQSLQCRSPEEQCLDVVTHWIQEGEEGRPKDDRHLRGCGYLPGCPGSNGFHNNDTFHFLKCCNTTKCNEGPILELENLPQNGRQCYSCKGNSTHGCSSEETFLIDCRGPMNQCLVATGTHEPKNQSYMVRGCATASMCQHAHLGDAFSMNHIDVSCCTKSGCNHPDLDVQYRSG

uPAR, sequence (Q03405 23-335): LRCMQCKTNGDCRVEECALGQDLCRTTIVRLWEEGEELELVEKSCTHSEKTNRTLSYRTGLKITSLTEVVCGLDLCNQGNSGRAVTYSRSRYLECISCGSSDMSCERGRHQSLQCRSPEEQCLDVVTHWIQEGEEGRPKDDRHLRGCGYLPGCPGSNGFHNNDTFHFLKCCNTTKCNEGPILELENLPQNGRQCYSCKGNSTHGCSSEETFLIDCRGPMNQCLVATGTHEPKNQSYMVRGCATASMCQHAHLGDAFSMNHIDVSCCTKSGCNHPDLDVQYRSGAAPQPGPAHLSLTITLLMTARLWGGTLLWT

On uPAR (Ki), `COc1cc(NC(=O)c2cnn(-c3ccc(C)c(C)c3)c2C2CCNCC2)cc(C(F)(F)F)c1` [1e, 1-(3,4-dimethylphenyl)-N-(3-methoxy-5-(trifluoromethyl)phenyl)-5-(piperidin-4-yl)-1H-pyrazole-4-carboxamide] came in with a Ki of 51.2 µM. This lies in the double-digit micromolar range.
On to `Cc1ccc(-n2ncc(C(=O)Nc3ccccc3OCc3ccccc3)c2C2CCNCC2)cc1C` [1f, N-(2-(benzyloxy)phenyl)-1-(3,4-dimethylphenyl)-5-(piperidin-4-yl)-1H-pyrazole-4-carboxamide], for which the “effect on NF-κB, HIF1α and ERK reporter pathways” value in data set [1] was “impaired all three pathways”. In addition, the half-inhibitory concentration (IC50) was 14 µM in the data set with AsPC-1 cells; 28 µM in data set [3]; 25 µM with MDA-MB-231 cells [4]; less than 10 µM in the data set with MDA-MB-231 invasion (Homo sapiens, MDA-MB-231, read-out: IC50, invasion); 22 µM in the data set on PANC-1 cells; roughly 25 µM in the data set on MDA-MB-231 cell adhesion. The Percentage apoptosis is recorded as 3% in the data set with MDA-MB-231 cells [2] (1 μM), 45% with MDA-MB-231 cells [2] (10 μM), 76% in the data set on MDA-MB-231 cells [2] (25 μM) and 61% with MDA-MB-231 cells [2] (50 μM). Also, the Percentage necrosis in the data set on MDA-MB-231 cells [2] (1 μM) is recorded as 7%; in the data set with MDA-MB-231 cells [2] (10 μM), 15%; with MDA-MB-231 cells [2] (25 μM), 8%; in the data set on MDA-MB-231 cells [2] (50 μM), 21%. The same molecule came in with a Ki at uPAR (Ki) of 17.2 µM. The inhibition at 10 µM with MDA-MB-231 cells [5] (Homo sapiens, MDA-MB-231, 16 h, read-out: inhibition of cell growth) was determined as 20%. Besides, the effect on invasion entry in the data set on MDA-MB-231 invasion (10 μM) is given as “inhibited invasion”; in the data set with MDA-MB-231 invasion (25 μM), “completely inhibited invasion; also recorded: complete inhibition of invasion”. In the data set with MDA-MB-231 migration (Homo sapiens, MDA-MB-231, read-out: inhibition of cell migration), the inhibition at 25 µM was determined as 70%. The “effect on p44/42 MAPK phosphorylation” value in data set [6] was “significantly impaired”.
Turning to `Cc1ccc(-n2ncc(C(=O)NCCc3ccc(F)cc3)c2C2CCNCC2)cc1C` [1g, 1-(3,4-dimethylphenyl)-N-(4-fluorophenethyl)-5-(piperidin-4-yl)-1H-pyrazole-4-carboxamide], the Ki at uPAR (Ki) amounted to 28.3 µM.
`Cc1ccc(-n2ncc(C(=O)Nc3ccc(C(C)C)cc3)c2C2CCNCC2)cc1C` [1h, 1-(3,4-dimethylphenyl)-N-(4-isopropylphenyl)-5-(piperidin-4-yl)-1H-pyrazole-4-carboxamide] showed a Ki on uPAR (Ki) of 63.3 µM.
On to `CCCc1ccc(NC(=O)c2cnn(-c3ccc(C)c(C)c3)c2C2CCNCC2)cc1` [1i, 1-(3,4-dimethylphenyl)-5-(piperidin-4-yl)-N-(4-propylphenyl)-1H-pyrazole-4-carboxamide], for which the Percentage apoptosis in the data set with MDA-MB-231 cells [2] (1 μM) is given as 11%; with MDA-MB-231 cells [2] (10 μM), 6%; in the data set with MDA-MB-231 cells [2] (25 μM) it was 46%; in the data set on MDA-MB-231 cells [2] (50 μM) it was 86%. Besides, the Percentage necrosis in the data set with MDA-MB-231 cells [2] (1 μM) came out at 7%; in the data set on MDA-MB-231 cells [2] (10 μM) it was 9%; in the data set with MDA-MB-231 cells [2] (25 μM), 10%; with MDA-MB-231 cells [2] (50 μM) it was 12%. This molecule also returned an inhibition constant (Ki) at uPAR (Ki) of 31.9 µM. Besides, the “effect on p44/42 MAPK phosphorylation” value in [6] was “significantly impaired”.
For the molecule `CCOc1ccccc1NC(=O)C1CC(=O)N(c2ccc(OC)cc2)C1c1ccc(OC)cc1` (stereo not shown) [compound 3, N-(2-ethoxyphenyl)-1,2-bis(4-methoxyphenyl)-5-oxopyrrolidine-3-carboxamide], the Percentage apoptosis in the data set on MDA-MB-231 cells [2] (1 μM) amounted to 2%; in the data set with MDA-MB-231 cells [2] (10 μM), 1%; in the data set with MDA-MB-231 cells [2] (25 μM) it was 2%; in the data set with MDA-MB-231 cells [2] (50 μM), 4%. In addition, the Percentage necrosis came to 6% in the data set on MDA-MB-231 cells [2] (1 μM), 3% in the data set with MDA-MB-231 cells [2] (10 μM), 8% in the data set on MDA-MB-231 cells [2] (25 μM) and 7% in the data set on MDA-MB-231 cells [2] (50 μM). For the same molecule, in the data set on MDA-MB-231 cells [5] (25 μM, MTT at 16 h), the cytotoxicity result is reported as “not cytotoxic”. In addition, the effect on invasion result in the data set on MDA-MB-231 invasion (25 μM) is recorded as “moderate inhibition of invasion”. Further, in the data set with MDA-MB-231 invasion (Homo sapiens, MDA-MB-231, read-out: inhibition of cell invasion), the inhibition at 25 µM is 50%. Moreover, the effect on migration entry with MDA-MB-231 migration (25 μM, wound healing) is “no effect on migration”. Moreover, the “effect on p44/42 MAPK phosphorylation” value in data set [6] is listed as “no inhibition”.
On to `COc1ccc(N2C(=O)CCC(C(=O)Nc3ccc(OC)cc3OC)C2c2ccc(F)cc2)cc1` (stereo not drawn) [compound 4, anti-N-(2,4-dimethoxyphenyl)-2-(4-fluorophenyl)-1-(4-methoxyphenyl)-6-oxopiperidine-3-carboxamide], for which the Percentage apoptosis came to 4% with MDA-MB-231 cells [2] (1 μM), 2% in the data set on MDA-MB-231 cells [2] (10 μM), 3% with MDA-MB-231 cells [2] (25 μM) and 3% in the data set with MDA-MB-231 cells [2] (50 μM). Besides, the Percentage necrosis in the data set with MDA-MB-231 cells [2] (1 μM) worked out at 3%; in the data set on MDA-MB-231 cells [2] (10 μM), 14%; in the data set with MDA-MB-231 cells [2] (25 μM), 6%; in the data set on MDA-MB-231 cells [2] (50 μM), 5%. Also, affinity at uPAR was put at a Ki of 18.9 µM. Besides, the “effect on p44/42 MAPK phosphorylation” value in data set [6] is on record as “no inhibition”.
On to “fluorescently-labeled AE147 peptide AE147-FAM”, for which the Kd in [7] amounted to 0.499 µM.
